{"source": "ChEMBL document CHEMBL4396871", "about": "“Leveraging a Low-Affinity Diazaspiro Orthosteric Fragment to Reduce Dopamine D3 Receptor (D3R) Ligand Promiscuity across Highly Conserved Aminergic G-Protein-Coupled Receptors (GPCRs)” (J Med Chem, 2019)", "key": {"[1]": {"molecular_target": "Delta-type opioid receptor (Homo sapiens) (UniProt P41143)", "sequence (P41143 whole entry)": "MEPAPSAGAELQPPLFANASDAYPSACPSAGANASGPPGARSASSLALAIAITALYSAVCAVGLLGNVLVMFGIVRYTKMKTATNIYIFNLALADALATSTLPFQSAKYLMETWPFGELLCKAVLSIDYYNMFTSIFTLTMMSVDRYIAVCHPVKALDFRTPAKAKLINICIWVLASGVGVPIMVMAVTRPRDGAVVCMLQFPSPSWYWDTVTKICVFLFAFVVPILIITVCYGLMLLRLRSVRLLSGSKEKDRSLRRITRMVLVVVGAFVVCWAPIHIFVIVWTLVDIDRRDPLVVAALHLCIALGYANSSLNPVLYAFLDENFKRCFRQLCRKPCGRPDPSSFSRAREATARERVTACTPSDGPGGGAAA", "assay": "Displacement of [3H]-DADLE from human DOR stably expressed in HEK cell membranes at 10 uM after 90 mins by microbeta scintillation counting method relative to control", "procedure,_shortened": "(§1)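 Primary screen at 10 μM compound, expressed as % receptor inhibition, from at least three experiments.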"}, "[2]": {"molecular_target": "5-hydroxytryptamine receptor 2C (Homo sapiens, UniProt P28335)", "assay": "Displacement of [3H]-mesulergine from recombinant human 5HT2C receptor transiently expressed in HEKT cell membranes measured after 90 mins by microbeta scintillation counting method"}, "D(4) dopamine receptor [3]": {"molecular_target": "T1, D(4) dopamine receptor (Homo sapiens, UniProt P21917)", "T1 sequence (P21917 whole entry)": "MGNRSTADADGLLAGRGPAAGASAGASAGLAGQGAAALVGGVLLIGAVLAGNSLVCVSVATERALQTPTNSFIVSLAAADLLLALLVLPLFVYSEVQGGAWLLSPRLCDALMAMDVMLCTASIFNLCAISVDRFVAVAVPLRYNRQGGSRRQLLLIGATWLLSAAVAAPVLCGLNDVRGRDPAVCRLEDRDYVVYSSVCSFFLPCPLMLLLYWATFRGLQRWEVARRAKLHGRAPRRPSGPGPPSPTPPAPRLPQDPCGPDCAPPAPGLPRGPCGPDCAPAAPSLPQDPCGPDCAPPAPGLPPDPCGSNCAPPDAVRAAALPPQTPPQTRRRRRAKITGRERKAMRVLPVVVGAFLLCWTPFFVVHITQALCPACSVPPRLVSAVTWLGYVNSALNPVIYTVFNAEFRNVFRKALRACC", "assay": "Agonist activity at recombinant human D4 receptor expressed in CHOK1 cells assessed as induction of beta arrestin2 recruitment measured after 30 mins by coelenterazine-based beta-galactosidase reporter gene assay", "assay_type": "cell-based"}, "[4]": {"molecular_target": "Sodium-dependent dopamine transporter (Homo sapiens) (UniProt Q01959)", "sequence (Q01959 whole entry)": "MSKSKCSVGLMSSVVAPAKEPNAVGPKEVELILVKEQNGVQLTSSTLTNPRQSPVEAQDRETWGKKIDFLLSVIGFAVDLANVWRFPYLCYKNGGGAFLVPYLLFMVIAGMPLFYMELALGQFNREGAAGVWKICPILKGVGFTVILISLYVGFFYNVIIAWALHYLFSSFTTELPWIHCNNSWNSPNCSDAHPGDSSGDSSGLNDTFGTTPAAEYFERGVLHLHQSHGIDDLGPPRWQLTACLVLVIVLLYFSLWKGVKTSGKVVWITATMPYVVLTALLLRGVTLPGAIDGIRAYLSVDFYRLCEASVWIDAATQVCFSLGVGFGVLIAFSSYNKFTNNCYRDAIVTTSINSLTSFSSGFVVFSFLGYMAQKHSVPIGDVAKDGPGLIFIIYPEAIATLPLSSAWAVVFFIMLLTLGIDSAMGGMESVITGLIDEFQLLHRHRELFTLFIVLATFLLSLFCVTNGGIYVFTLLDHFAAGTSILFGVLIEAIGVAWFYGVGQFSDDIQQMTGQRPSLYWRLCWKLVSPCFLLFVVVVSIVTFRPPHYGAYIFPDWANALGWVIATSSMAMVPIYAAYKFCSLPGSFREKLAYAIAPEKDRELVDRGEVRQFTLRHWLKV", "assay": "Displacement of [3H]-Win35428 from recombinant human DAT stably expressed in HEK cells at 10 uM measured after 90 mins by microbeta scintillation counting method relative to control", "assay_type": "cell-based", "procedure,_shortened": "as §1"}, "D(4) dopamine receptor [5]": {"molecular_target": "T1, D(4) dopamine receptor", "assay": "Displacement of [3H]N-methylspiperone from recombinant human D4 receptor stably expressed in HEK cell membranes measured after 90 mins by microbeta scintillation counting method"}, "[6]": {"molecular_target": "Sodium-dependent serotonin transporter (Homo sapiens, UniProt P31645)", "assay": "Displacement of [3H]-citalopram from recombinant human SERT stably expressed in HEK cells at 10 uM measured after 90 mins by microbeta scintillation counting method relative to control", "assay_type": "cell-based", "procedure,_shortened": "as §1"}, "[7]": {"molecular_target": "T2, Alpha-2A adrenergic receptor (Homo sapiens, UniProt P08913)", "T2 sequence (P08913 whole entry)": "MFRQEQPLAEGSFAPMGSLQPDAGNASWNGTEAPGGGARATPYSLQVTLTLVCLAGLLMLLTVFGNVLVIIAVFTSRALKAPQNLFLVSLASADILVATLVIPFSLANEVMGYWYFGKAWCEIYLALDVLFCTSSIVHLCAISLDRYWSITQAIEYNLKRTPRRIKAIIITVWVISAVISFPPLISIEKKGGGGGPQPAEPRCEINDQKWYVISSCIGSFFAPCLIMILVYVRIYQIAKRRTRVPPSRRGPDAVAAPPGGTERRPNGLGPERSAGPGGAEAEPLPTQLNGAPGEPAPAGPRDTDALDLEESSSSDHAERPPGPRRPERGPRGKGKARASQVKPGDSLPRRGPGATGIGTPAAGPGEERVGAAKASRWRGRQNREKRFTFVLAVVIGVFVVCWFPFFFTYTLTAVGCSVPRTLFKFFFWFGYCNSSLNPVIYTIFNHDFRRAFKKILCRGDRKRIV", "assay": "Displacement of [3H]-rauwolscine from recombinant human alpha2A adrenergic receptor stably expressed in MDCK cells measured after 90 mins by microbeta scintillation counting method", "assay_type": "cell-based"}, "[8]": {"molecular_target": "Alpha-2B adrenergic receptor (Homo sapiens, UniProt P18089)", "assay": "Displacement of [3H]-rauwolscine from recombinant human alpha2B adrenergic receptor transiently expressed in HEKT cells measured after 90 mins by microbeta scintillation counting method", "assay_type": "cell-based"}, "[9]": {"molecular_target": "Beta-3 adrenergic receptor (Homo sapiens) (UniProt P13945)", "sequence (P13945 whole entry, looked up)": "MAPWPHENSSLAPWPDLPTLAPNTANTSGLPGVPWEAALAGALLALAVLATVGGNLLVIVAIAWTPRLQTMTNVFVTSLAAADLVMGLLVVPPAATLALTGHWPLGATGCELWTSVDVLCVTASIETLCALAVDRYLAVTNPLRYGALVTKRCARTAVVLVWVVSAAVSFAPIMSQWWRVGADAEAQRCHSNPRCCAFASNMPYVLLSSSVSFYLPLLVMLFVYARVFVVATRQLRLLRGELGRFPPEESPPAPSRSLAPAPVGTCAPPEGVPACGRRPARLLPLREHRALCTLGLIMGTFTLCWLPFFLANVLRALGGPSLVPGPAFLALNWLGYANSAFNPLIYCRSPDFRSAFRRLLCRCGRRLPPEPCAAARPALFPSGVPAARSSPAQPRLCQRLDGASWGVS", "assay": "Displacement of [3H]-CGP12177 from recombinant human beta3 adrenergic stably expressed in HEK Flp-In cells at 10 uM measured after 90 mins by microbeta scintillation counting method relative to control", "assay_type": "cell-based", "procedure,_shortened": "as §1"}, "[10]": {"molecular_target": "Beta-2 adrenergic receptor (Homo sapiens) (UniProt P07550)", "sequence (P07550 whole entry, looked up)": "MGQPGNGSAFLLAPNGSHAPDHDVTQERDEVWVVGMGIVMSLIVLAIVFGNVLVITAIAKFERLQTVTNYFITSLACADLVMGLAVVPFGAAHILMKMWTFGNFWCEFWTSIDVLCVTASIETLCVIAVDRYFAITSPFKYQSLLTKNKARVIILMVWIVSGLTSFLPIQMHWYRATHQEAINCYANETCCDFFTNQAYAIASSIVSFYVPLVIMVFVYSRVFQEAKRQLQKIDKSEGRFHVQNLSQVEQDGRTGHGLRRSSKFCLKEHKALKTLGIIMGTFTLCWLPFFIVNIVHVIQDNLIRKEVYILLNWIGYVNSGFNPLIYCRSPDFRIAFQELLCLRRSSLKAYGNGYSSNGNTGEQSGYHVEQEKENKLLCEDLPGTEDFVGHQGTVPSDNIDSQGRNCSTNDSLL", "assay": "Displacement of [3H]-CGP12177 from recombinant human beta2 adrenergic stably expressed in HEK Flp-In cells at 10 uM measured after 90 mins by microbeta scintillation counting method relative to control", "assay_type": "cell-based", "procedure,_shortened": "as §1"}, "[11]": {"molecular_target": "Muscarinic acetylcholine receptor M4 (Homo sapiens) (UniProt P08173)", "assay": "Displacement of [3H]-QNB/[3H]-NMS from human muscarinic M4 receptor expressed in stable CHO cells at 10 uM after 90 mins by microbeta scintillation counting method relative to control", "assay_type": "cell-based", "procedure,_shortened": "as §1"}, "[12]": {"molecular_target": "T3, Neuronal acetylcholine receptor; alpha3/beta4 (Homo sapiens, UniProt P30926+P32297)", "assay": "Displacement of [3H]-epibatidine from recombinant human alpha3beta4 nACHR stably expressed in HEK cells at 10 uM measured after 90 mins by microbeta scintillation counting method relative to control", "assay_type": "cell-based", "procedure,_shortened": "as §1"}, "[13]": {"molecular_target": "5-hydroxytryptamine receptor 7 (Homo sapiens, UniProt P34969)", "assay": "Displacement of [3H]-LSD from recombinant human 5HT7A receptor stably expressed in HEK cell membranes measured after 90 mins by microbeta scintillation counting method"}, "[14]": {"molecular_target": "5-hydroxytryptamine receptor 1A (Homo sapiens, UniProt P08908)", "sequence (P08908 whole entry)": "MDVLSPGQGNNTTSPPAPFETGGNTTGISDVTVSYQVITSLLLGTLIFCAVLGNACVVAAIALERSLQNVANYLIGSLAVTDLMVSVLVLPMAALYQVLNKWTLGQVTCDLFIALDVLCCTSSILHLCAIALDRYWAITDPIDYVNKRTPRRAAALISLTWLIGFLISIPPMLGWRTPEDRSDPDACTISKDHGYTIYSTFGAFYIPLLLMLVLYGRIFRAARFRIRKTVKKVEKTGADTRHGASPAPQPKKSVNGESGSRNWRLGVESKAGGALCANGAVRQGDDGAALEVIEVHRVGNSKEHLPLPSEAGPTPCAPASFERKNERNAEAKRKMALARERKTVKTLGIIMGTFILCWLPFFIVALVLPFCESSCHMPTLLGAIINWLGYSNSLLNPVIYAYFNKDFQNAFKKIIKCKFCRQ", "assay": "Displacement of [3H]-Way100635 from recombinant human 5HT1A receptor transiently expressed in CHO cell membranes measured after 90 mins by microbeta scintillation counting method"}, "D2 dopamine receptor [15]": {"molecular_target": "T4, D2 dopamine receptor (Homo sapiens, UniProt P14416)", "T4 sequence (P14416 whole entry)": "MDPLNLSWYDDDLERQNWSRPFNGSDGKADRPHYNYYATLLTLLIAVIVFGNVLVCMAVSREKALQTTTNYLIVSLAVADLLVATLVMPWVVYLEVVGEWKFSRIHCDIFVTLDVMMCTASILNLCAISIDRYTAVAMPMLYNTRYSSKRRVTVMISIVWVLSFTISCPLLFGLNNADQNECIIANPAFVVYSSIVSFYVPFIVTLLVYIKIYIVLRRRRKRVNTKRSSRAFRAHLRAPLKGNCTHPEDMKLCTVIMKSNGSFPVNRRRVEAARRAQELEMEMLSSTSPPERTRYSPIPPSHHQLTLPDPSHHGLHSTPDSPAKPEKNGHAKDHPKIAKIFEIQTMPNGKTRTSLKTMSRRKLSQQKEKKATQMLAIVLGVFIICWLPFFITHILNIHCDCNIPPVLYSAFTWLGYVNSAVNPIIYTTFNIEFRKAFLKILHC", "assay": "Antagonist activity at recombinant human D2 receptor expressed in CHOK1 cells assessed as inhibition of quinpirole-induced beta arrestin2 recruitment preincubated for 30 mins followed by quinpirole addition and measured after 90 mins by coelenterazine-based beta-galactosidase reporter gene assay", "assay_type": "cell-based"}, "[16]": {"molecular_target": "T5, 5-hydroxytryptamine receptor 2A (Homo sapiens, UniProt P28223)", "T5 sequence (P28223 whole entry)": "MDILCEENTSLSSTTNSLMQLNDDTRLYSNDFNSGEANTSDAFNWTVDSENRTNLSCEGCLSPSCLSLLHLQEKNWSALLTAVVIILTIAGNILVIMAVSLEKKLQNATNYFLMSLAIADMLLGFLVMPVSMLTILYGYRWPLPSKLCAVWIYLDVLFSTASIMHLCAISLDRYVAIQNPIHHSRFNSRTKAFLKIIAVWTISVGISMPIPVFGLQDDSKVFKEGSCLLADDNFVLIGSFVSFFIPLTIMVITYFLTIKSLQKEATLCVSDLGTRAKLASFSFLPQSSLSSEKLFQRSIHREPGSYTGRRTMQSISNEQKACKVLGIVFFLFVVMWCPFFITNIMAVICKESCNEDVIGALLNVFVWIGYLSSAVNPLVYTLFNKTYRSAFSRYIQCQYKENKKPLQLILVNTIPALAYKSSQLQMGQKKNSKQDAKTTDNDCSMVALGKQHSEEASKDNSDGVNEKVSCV", "assay": "Displacement of [3H]-ketanserin from 5HT2A receptor (unknown origin) measured after 90 mins by microbeta scintillation counting method"}, "[17]": {"molecular_target": "T6, Muscarinic acetylcholine receptor M3 (Homo sapiens, UniProt P20309)", "assay": "Displacement of [3H]-QNB/[3H]-NMS from human muscarinic M3 receptor expressed in stable CHO cells at 10 uM after 90 mins by microbeta scintillation counting method relative to control", "assay_type": "cell-based", "procedure,_shortened": "as §1"}, "[18]": {"molecular_target": "5-hydroxytryptamine receptor 5A (Homo sapiens) (UniProt P47898)", "sequence (P47898 whole entry)": "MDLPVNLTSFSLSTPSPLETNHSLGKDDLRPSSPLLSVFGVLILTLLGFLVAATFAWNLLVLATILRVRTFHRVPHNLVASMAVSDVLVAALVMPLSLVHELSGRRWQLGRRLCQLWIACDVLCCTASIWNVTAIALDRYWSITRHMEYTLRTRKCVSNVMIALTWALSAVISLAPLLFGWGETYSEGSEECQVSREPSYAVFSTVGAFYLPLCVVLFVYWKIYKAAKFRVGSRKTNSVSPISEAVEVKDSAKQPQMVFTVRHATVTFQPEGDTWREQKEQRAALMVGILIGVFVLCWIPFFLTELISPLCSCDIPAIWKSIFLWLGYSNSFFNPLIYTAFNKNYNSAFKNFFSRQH", "assay": "Displacement of [3H]-LSD from recombinant human 5HT5A receptor stably expressed in Flp-In-CHO cell membranes at 10 uM measured after 90 mins by microbeta scintillation counting method relative to control", "procedure,_shortened": "as §1"}, "D(3) dopamine receptor": {"molecular_target": "D(3) dopamine receptor (Homo sapiens, UniProt P35462)", "sequence (P35462 whole entry)": "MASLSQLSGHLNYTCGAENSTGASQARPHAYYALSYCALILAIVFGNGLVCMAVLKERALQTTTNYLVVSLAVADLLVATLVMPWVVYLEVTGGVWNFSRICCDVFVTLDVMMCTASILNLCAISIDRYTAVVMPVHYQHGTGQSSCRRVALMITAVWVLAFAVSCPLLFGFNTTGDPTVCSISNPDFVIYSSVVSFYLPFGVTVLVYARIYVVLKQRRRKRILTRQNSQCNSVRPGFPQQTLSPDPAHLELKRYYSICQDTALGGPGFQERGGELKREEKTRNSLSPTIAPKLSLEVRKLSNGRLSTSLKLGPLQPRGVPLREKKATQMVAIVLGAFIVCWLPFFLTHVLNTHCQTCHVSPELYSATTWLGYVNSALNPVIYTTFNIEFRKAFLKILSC", "assay": "Displacement of [3H]N-methylspiperone from D3 receptor (unknown origin) measured after 90 mins by microbeta scintillation counting method relative to control"}, "[19]": {"molecular_target": "T5, 5-hydroxytryptamine receptor 2A", "assay": "Displacement of [3H]-ketanserin from 5HT2A receptor (unknown origin) at 10 uM measured after 90 mins by microbeta scintillation counting method relative to control", "procedure,_shortened": "as §1"}, "D2 dopamine receptor [20]": {"molecular_target": "T4, D2 dopamine receptor", "assay": "Displacement of [3H]N-methylspiperone from recombinant human D2 receptor stably expressed in fibroblast at 10 uM measured after 90 mins by microbeta scintillation counting method relative to control", "settings": "fibroblasts stably expressing recombinant human D2 receptor, probe [3H]N-methylspiperone"}, "[21]": {"molecular_target": "T2, Alpha-2A adrenergic receptor", "assay": "Displacement of [3H]-rauwolscine from recombinant human alpha2A adrenergic receptor stably expressed in MDCK cells at 10 uM measured after 90 mins by microbeta scintillation counting method relative to control", "assay_type": "cell-based", "settings": "probe [3H]-rauwolscine"}, "Histamine H3 receptor": {"molecular_target": "Histamine H3 receptor (Homo sapiens, UniProt Q9Y5N1)", "assay": "Displacement of [3H]-alpha-methylhistamine from human histamine H3 receptor stably expressed in HEK Flp-In cells after 90 mins by microbeta scintillation counting method", "assay_type": "cell-based"}, "[22]": {"molecular_target": "D(4) dopamine receptor (Homo sapiens) (UniProt P21917)", "sequence (P21917 whole entry)": "as the sequence (P21917 whole entry) above", "assay": "Displacement of [3H]N-methylspiperone from recombinant human D4 receptor stably expressed in HEK cell membranes at 10 uM measured after 90 mins by microbeta scintillation counting method relative to control"}, "[23]": {"molecular_target": "T3, Neuronal acetylcholine receptor; alpha3/beta4", "assay": "Displacement of [3H]-epibatidine from recombinant human alpha3beta4 nACHR stably expressed in HEK cells measured after 90 mins by microbeta scintillation counting method", "assay_type": "cell-based"}, "[24]": {"molecular_target": "Muscarinic acetylcholine receptor M2 (Homo sapiens, UniProt P08172)", "assay": "Displacement of [3H]-QNB/[3H]-NMS from human muscarinic M2 receptor expressed in stable CHO cells after 90 mins by microbeta scintillation counting method", "assay_type": "cell-based"}, "[25]": {"molecular_target": "T6, Muscarinic acetylcholine receptor M3", "assay": "Displacement of [3H]-QNB/[3H]-NMS from human muscarinic M3 receptor expressed in stable CHO cells after 90 mins by microbeta scintillation counting method", "assay_type": "cell-based"}, "D(1B) dopamine receptor": {"molecular_target": "D(1B) dopamine receptor (Homo sapiens, UniProt P21918)", "assay": "Displacement of [3H]-SCH23390 from recombinant human D5 receptor transiently expressed in HEK cell membranes at 10 uM measured after 90 mins by microbeta scintillation counting method relative to control", "procedure,_shortened": "as §1"}}, "data": [{"molecule": "COc1ccccc1N1CCN(CCCSc2nnc(-c3ccccc3)n2C)CC1", "values": [{"measurement": "inhibition", "setting": "[1]", "value": "< 50", "unit": "%"}, {"measurement": "Ki", "setting": "[2]", "value": 0.159, "unit": "µM"}, {"measurement": "EC50", "setting": "D(4) dopamine receptor [3]", "value": 0.359, "unit": "µM"}, {"measurement": "inhibition", "setting": "[4]", "value": "< 50", "unit": "%"}, {"measurement": "Ki", "setting": "D(4) dopamine receptor [5]", "value": 0.721, "unit": "µM"}, {"measurement": "inhibition", "setting": "[6]", "value": "< 50", "unit": "%"}, {"measurement": "Ki", "setting": "[7]", "value": 0.221, "unit": "µM"}, {"measurement": "Ki", "setting": "[8]", "value": 0.241, "unit": "µM"}, {"measurement": "inhibition", "setting": "[9]", "value": "< 50", "unit": "%"}, {"measurement": "inhibition", "setting": "[10]", "value": 60, "unit": "%"}, {"measurement": "inhibition", "setting": "[11]", "value": "< 50", "unit": "%"}, {"measurement": "inhibition", "setting": "[12]", "value": "< 50", "unit": "%"}, {"measurement": "Ki", "setting": "[13]", "value": 0.128, "unit": "µM"}, {"measurement": "Ki", "setting": "[14]", "value": 0.0009, "unit": "µM"}, {"measurement": "IC50", "setting": "D2 dopamine receptor [15]", "value": 0.328, "unit": "µM"}, {"measurement": "Ki", "setting": "[16]", "value": 1.41, "unit": "µM"}, {"measurement": "inhibition", "setting": "[17]", "value": "< 50", "unit": "%"}, {"measurement": "inhibition", "setting": "[18]", "value": "< 50", "unit": "%"}, {"measurement": "Ki", "setting": "D(3) dopamine receptor", "value": 0.006, "unit": "µM"}]}, {"molecule": "COc1ccccc1N1CCC2(CCN(CCCSc3nnc(-c4ccccc4)n3C)CC2)CC1", "values": [{"measurement": "inhibition", "setting": "[19]", "value": "< 50", "unit": "%"}, {"measurement": "inhibition", "setting": "[1]", "value": "< 50", "unit": "%"}, {"measurement": "inhibition at […], 10 µM", "setting": "D2 dopamine receptor [20]", "value": "< 50", "unit": "%"}, {"measurement": "inhibition at […], 10 µM", "setting": "[21]", "value": "< 50", "unit": "%"}, {"measurement": "Ki", "setting": "Histamine H3 receptor", "value": 0.509, "unit": "µM"}, {"measurement": "inhibition", "setting": "[22]", "value": "< 50", "unit": "%"}, {"measurement": "inhibition", "setting": "[4]", "value": "< 50", "unit": "%"}, {"measurement": "Ki", "setting": "[23]", "value": 8.52, "unit": "µM"}, {"measurement": "inhibition", "setting": "[9]", "value": "< 50", "unit": "%"}, {"measurement": "Ki", "setting": "[24]", "value": 0.052, "unit": "µM"}, {"measurement": "Ki", "setting": "[25]", "value": 0.514, "unit": "µM"}, {"measurement": "inhibition", "setting": "[10]", "value": "< 50", "unit": "%"}, {"measurement": "Ki", "setting": "[14]", "value": 1.3, "unit": "µM"}, {"measurement": "IC50", "setting": "D2 dopamine receptor [15]", "value": 1.62, "unit": "µM"}, {"measurement": "inhibition", "setting": "[18]", "value": "< 50", "unit": "%"}, {"measurement": "Ki", "setting": "D(3) dopamine receptor", "value": 0.094, "unit": "µM"}, {"measurement": "inhibition", "setting": "D(1B) dopamine receptor", "value": "< 50", "unit": "%"}]}]}
